Data on one compound can be found in ChEMBL document CHEMBL4715824, “Chemical Proteomic Characterization of a Covalent KRASG12C Inhibitor” (ACS Med Chem Lett, 2018).

Assay [1] concerns the target T1, Quinone oxidoreductase (Homo sapiens) (UniProt Q08257).
T1 sequence (whole entry): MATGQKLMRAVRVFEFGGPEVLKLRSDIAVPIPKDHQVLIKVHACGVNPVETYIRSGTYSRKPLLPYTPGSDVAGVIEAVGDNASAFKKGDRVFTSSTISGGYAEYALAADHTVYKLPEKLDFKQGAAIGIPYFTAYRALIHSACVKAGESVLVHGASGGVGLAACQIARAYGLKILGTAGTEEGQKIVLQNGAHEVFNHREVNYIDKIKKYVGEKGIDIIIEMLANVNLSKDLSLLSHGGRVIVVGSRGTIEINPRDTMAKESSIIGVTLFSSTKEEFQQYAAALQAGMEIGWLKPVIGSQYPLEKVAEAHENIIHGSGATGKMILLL
In words: Covalent binding affinity to CRYZ at Cys45 residue in human NCI-H358 cells assessed as log2 H/L ratio at 10 uM pretreated for 3 hrs followed by N-(((6S,7R)-7-(4-chloro-3-fluorophenyl)-1,4-oxazepan-6-yl)methyl)-2-hydroxyacetamide treatment for 3 hrs by competitive TMT click chemistry pull-down experiment based LC-MS/MS analysis. It counts as cell-based. The note with it: time 6.0 hrs. Summed up:
(§1)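 H358 cells were pretreated with DMSO (n = 3) or 10 μM compound for 3 h, then 2 μM alkyne probe was added for another 3 h. Cells were lysed, clicked onto azide-agarose resin, digested, TMT-labelled and pooled. The pool was fractionated by high-pH HPLC and each fraction run twice by 60 min low-pH nano LC-MS/MS. Readout was log2 compound/DMSO normalized reporter intensity, with a least-squares means test and FDR adjustment.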

In assay [2] the target is T2, Reticulon-4 (Homo sapiens) (UniProt Q9NQC3).
T2 sequence (whole entry): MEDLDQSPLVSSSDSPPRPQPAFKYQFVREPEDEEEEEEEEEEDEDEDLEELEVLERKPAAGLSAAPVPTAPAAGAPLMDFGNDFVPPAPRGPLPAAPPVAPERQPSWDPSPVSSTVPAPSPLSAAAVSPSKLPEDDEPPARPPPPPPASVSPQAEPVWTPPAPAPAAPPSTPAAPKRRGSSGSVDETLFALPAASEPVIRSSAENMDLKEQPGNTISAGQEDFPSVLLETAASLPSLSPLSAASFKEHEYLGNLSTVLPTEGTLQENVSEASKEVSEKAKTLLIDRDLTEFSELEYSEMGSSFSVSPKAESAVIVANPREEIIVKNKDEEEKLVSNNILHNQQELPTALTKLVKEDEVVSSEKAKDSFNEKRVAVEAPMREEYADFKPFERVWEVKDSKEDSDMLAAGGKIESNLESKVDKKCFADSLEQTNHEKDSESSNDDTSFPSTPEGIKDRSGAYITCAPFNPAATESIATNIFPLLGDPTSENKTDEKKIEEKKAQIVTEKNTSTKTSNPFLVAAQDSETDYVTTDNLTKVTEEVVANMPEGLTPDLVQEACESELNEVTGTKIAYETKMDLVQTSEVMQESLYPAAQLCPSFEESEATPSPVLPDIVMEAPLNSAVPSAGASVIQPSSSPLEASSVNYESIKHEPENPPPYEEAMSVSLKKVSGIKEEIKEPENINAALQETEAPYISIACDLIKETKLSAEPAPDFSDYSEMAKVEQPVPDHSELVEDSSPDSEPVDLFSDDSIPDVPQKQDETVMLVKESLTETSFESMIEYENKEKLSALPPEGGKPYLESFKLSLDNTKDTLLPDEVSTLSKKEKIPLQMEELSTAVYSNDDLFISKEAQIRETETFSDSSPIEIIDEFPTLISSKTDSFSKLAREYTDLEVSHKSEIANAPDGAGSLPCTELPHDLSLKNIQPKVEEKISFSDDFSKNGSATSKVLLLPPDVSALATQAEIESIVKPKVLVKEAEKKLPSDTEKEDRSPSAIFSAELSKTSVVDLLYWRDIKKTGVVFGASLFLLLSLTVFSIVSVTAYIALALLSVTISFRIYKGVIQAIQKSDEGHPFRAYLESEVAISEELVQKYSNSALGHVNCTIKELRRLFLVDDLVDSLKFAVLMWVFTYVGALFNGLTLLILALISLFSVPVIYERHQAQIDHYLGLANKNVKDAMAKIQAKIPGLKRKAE
As to the kind of experiment: Covalent binding affinity to RTN4 at Cys1101 residue in human NCI-H358 cells assessed as log2 H/L ratio at 10 uM pretreated for 3 hrs followed by N-(((6S,7R)-7-(4-chloro-3-fluorophenyl)-1,4-oxazepan-6-yl)methyl)-2-hydroxyacetamide treatment for 3 hrs by competitive TMT click chemistry pull-down experiment based LC-MS/MS analysis. It counts as cell-based. Conditions: time 6.0 hrs. The essentials:
as §1

The target of assay [3] is T3, Reticulon-4 (Homo sapiens, UniProt Q9NQC3).
T3 sequence (Q9NQC3 whole entry): T2 sequence (whole entry)
In words: Covalent binding affinity to RTN4 at Cys1101 residue in human NCI-H358 cells assessed as reduction of log2 H/L ratio for tryptic peptide […] incubated for 4 hrs followed by cell lysis and subsequently labelled with light thiol probe N-((S)-18-iodo-11-isopropyl-10,13,17-trioxo-3,6-dioxa-9,12,16-triazaoctadecyl)-6-((4R,5S)-5-methyl-2-oxoimidazolidin-4-yl)hexanamide and heavy thiol probe 4 for 1 hr under dark conditions followed by tryptic digestion for overnight and measured by discovery ABPP based nano LC-MS/MS analysis. The essentials:
(§2)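 H358 cells were treated 4 h with DMSO, 0.08, 0.4, 2 or 10 μM, each paired with DMSO control cells, in biological duplicate. After lysis and denaturation, treated lysate took heavy thiol probe and control lysate took light probe. Lysates were combined equally, and probe-labelled tryptic peptides were streptavidin-enriched. Peptides were run twice by 180 min data-dependent nano LC-MS/MS. Hits needed log2 H/L below −0.776 (3σ) plus a dose-dependent decrease.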

Assay [4] deals with T4, Synaptic vesicle membrane protein VAT-1 homolog (Homo sapiens, UniProt Q99536).
T4 sequence (Q99536 whole entry): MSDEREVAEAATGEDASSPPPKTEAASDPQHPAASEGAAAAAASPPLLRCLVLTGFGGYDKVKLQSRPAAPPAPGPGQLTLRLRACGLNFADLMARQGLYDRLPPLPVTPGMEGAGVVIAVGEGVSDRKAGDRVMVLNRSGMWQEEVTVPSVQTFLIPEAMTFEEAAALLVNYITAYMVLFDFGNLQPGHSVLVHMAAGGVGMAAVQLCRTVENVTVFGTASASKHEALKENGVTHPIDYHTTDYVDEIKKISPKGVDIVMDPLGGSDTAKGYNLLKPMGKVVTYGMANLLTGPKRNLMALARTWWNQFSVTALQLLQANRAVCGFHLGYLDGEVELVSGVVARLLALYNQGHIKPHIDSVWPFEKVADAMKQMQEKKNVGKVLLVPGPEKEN
As to the kind of experiment: (§3) Covalent binding affinity to VAT1 at Cys residue in human NCI-H358 cells assessed as reduction of log2 H/L ratio for tryptic peptide […] incubated for 4 hrs followed by cell lysis and subsequently labelled with light thiol probe N-((S)-18-iodo-11-isopropyl-10,13,17-trioxo-3,6-dioxa-9,12,16-triazaoctadecyl)-6-((4R,5S)-5-methyl-2-oxoimidazolidin-4-yl)hexanamide and heavy thiol probe 4 for 1 hr under dark conditions followed by tryptic digestion for overnight and measured by discovery ABPP based nano LC-MS/MS analysis. Summed up:
as §2

Assay [5] concerns NCI-H2030. As to the kind of experiment: Antiproliferative activity against human NCI-H2030 cells harboring KRAS G12C mutant assessed as reduction in cell viability. It counts as functional, cell-based.
Assay [6] concerns the target T4, Synaptic vesicle membrane protein VAT-1 homolog. Described as §3. The essentials: as §2
This is another data set of the same source.

The term IC50 denotes the concentration that gives 50% inhibition.

In the case of `C=CC(=O)N1CCN(c2ncnc3c(F)c(-c4c(O)cccc4F)c(Cl)cc23)CC1`, the Ratio in assay [1] was 0.15; in assay [2], -0.4. Also, the IC50 amounted to 14.6 µM in assay [3], 4.48 µM in assay [4], 0.16 µM in assay [5] and 4.54 µM in assay [6].
